Data: ChEMBL document CHEMBL1145781, “Synthesis and structure-activity relationships of 5-amino-6-fluoro-1-[(1R,2S)-2-fluorocyclopropan-1-yl]-8-methylquinolonecarboxylic acid antibacterials having fluorinated 7-[(3R)-3-(1-aminocyclopropan-1-yl)pyrrolidin-1-yl] substituents” (J Med Chem, 2003)
≈ marks a conversion by molar mass, not a printed value.

How the values were obtained:
Streptococcus pneumoniae [1] = experiment: Antibacterial activity was determined against clinically isolated penicillin resistant Streptococcus pneumoniae (PRSP) strains (50 strains); assay type: functional
Enterococcus sp. [2] = experiment: Antibacterial activity was determined against clinically isolated vancomycin-B resistant enterococci (VRE) strains (10 strains); assay type: functional
Staphylococcus aureus [3] = experiment: Antibacterial activity was determined against clinically isolated Levofloxacin-methicillin resistant Staphylococcus aureus (LVFX-r MRSA) strains (74 strains); assay type: functional
Enterococcus sp. [4] = experiment: Antibacterial activity was determined against clinically isolated vancomycin-A resistant enterococci (VRE) strains (33 strains); assay type: functional
Streptococcus mitis = experiment: Antibacterial activity was determined against Streptococcus mitis IID685 strain after incubation at 37 degrees C for 18 h; assay type: functional
Enterococcus faecalis = experiment: Antibacterial activity was determined against Enterococcus faecalis ATCC 19433 strain after incubation at 37 degrees C for 18 h; assay type: functional; details: ATCC 19433, 18 h
[5] = test system: Staphylococcus epidermidis; experiment: Antibacterial activity was determined against Staphylococcus epidermis 56500 strain after incubation at 37 degrees C for 18 h; assay type: functional
[6] = Mortality was determined after 150 mg/kg dose administered intravenously to 5-week old male mice at a speed of 0.2 mL/min counted on day 7 for total 2 mice; assay type: ADME, organism-based; set-up: dose 150 mg/kg, route intravenous; details: mouse, in vivo, iv
Summary of the method: (§1)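 Male Slc:ddY mice, 5 weeks old. Compound dissolved in 0.1 N NaOH in saline at varied concentrations and given as a single IV injection at 0.2 mL/min, total volume 10 mL/kg body weight. Deaths counted on day 7 and reported as dead/tested.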

Pseudomonas aeruginosa = experiment: Antibacterial activity was determined against Pseudomonas aeruginosa PAO1 strain after incubation at 37 degrees C for 18 h; assay type: functional
Escherichia coli = experiment: Antibacterial activity was determined against Escherichia coli NIHJ strain after incubation at 37 degrees C for 18 h; assay type: functional
Streptococcus pyogenes = experiment: Antibacterial activity was determined against Streptococcus pyogenes G-36 strain after incubation at 37 degrees C for 18 h; assay type: functional
Staphylococcus aureus [7] = experiment: Antibacterial activity was determined against Staphylococcus aureus FDA 209-P strain after incubation at 37 degrees C for 18 h; assay type: functional
[8] = Mortality was determined after 50 mg/kg dose administered intravenously to 5-week old male mice at a speed of 0.2 mL/min counted on day 7 for total 5 mice; assay type: ADME, organism-based; set-up: dose 50 mg/kg, route intravenous; details: mouse, in vivo, iv; summary of the method: as §1
Streptococcus pneumoniae [9] = experiment: Antibacterial activity was determined against Streptococcus pneumoniae J-24 strain after incubation at 37 degrees C for 18 h; assay type: functional
Klebsiella pneumoniae = experiment: Antibacterial activity was determined against Klebsiella pneumoniae type II strain after incubation at 37 degrees C for 18 h; assay type: functional
[10] = Mortality was determined after 100 mg/kg dose administered intravenously to 5-week old male mice at a speed of 0.2 mL/min counted on day 7 for total 2 mice; assay type: ADME, organism-based; set-up: dose 100 mg/kg, route intravenous; details: mouse, in vivo, iv; summary of the method: as §1
[11] = Mortality was determined after 100 mg/kg dose administered intravenously to 5-week old male mice at a speed of 0.2 mL/min counted on day 7 for total 5 mice; assay type: ADME, organism-based; set-up: dose 100 mg/kg, route intravenous; details: mouse, in vivo, iv; summary of the method: as §1
[12] = Toxicity was determined as presence of micronucleated reticulocytes (MNRET) in blood at 24 and 48 hr after 100 mg/kg dose administered intravenously to 5-week old male mice; positive.; assay type: organism-based; set-up: dose 100 mg/kg, route intravenous; details: mouse, in vivo, iv
[13] = Solubility was determined in water; assay type: physicochemical
[14] = Toxicity was determined as presence of micronucleated reticulocytes (MNRET) in blood at 24 and 48 hr after 100 mg/kg dose administered intravenously to 5-week old male mice; negative.; assay type: organism-based; set-up: dose 100 mg/kg, route intravenous; details: mouse, in vivo, iv
[15] = Mortality was determined after 50 mg/kg dose administered intravenously to 5-week old male mice at a speed of 0.2 mL/min counted on day 7 for total 2 mice; assay type: ADME, organism-based; set-up: dose 50 mg/kg, route intravenous; details: mouse, in vivo, iv; summary of the method: as §1

Row | Structure (SMILES) | MIC50 (Streptococcus pneumoniae [1]) | MIC90 (Streptococcus pneumoniae [1]) | MIC50 (Enterococcus sp. [2]) | MIC90 (Enterococcus sp. [2]) | MIC50 (Staphylococcus aureus [3]) | MIC90 (Staphylococcus aureus [3]) | MIC50 (Enterococcus sp. [4]) | MIC90 (Enterococcus sp. [4]) | MIC (Streptococcus mitis) | MIC (Enterococcus faecalis) | MIC [5] | Dead [6] | MIC (Pseudomonas aeruginosa) | MIC (Escherichia coli) | MIC (Streptococcus pyogenes) | MIC (Staphylococcus aureus [7]) | MIC (Streptococcus pneumoniae [9]) | MIC (Klebsiella pneumoniae) | other results
1 | CC(=O)N[C@@H]1[C@H](Oc2c3cc4cc2Oc2ccc(cc2Cl)[C@@H](O[C@@H]2O[C@@H](CO)[C@@H](O)[C@H](O)[C@@H]2NC(C)=O)[C@@H]2NC(=O)[C@H](NC(=O)[C@@H]4NC(=O)[C@H]4NC(=O)[C@@H](Cc5ccc(c(Cl)c5)O3)NC(=O)[C@H](N)c3ccc(O)c(c3)Oc3cc(O)cc4c3)c3ccc(O)c(c3)-c3c(O[C@H]4O[C@H](CO)[C@@H](O)[C@@H](O)[C@@H]4O)cc(O)cc3[C@@H](C(=O)O)NC2=O)O[C@@H](CO)[C@@H](O)[C@@H]1O | 0.25 µg/mL (≈ 0.141 µM) | 0.5 µg/mL (≈ 0.283 µM) | 1 µg/mL (≈ 0.566 µM) | 2 µg/mL (≈ 1.13 µM) | 0.5 µg/mL (≈ 0.283 µM) | 1 µg/mL (≈ 0.566 µM) | 32 µg/mL (≈ 18.1 µM) | 64 µg/mL (≈ 36.2 µM) |  |  |  |  |  |  |  |  |  |  | 
2 | Cc1c(N2C[C@H](F)[C@@H](C3(N)CC3)C2)c(F)c(N)c2c(=O)c(C(=O)O)cn([C@@H]3C[C@@H]3F)c12 |  |  |  |  |  |  |  |  | ≤ 0.003 µg/mL | 0.013 µg/mL (≈ 0.0298 µM) | ≤ 0.003 µg/mL | 2 | 0.2 µg/mL (≈ 0.458 µM) | ≤ 0.003 µg/mL | ≤ 0.003 µg/mL | ≤ 0.003 µg/mL | ≤ 0.003 µg/mL | 0.013 µg/mL (≈ 0.0298 µM) | Dead [8]: 0; Dead [10]: 2
3 | Cc1c(N2CC[C@@H](C3(N)CC3)C2)c(F)c(N)c2c(=O)c(C(=O)O)cn([C@@H]3C[C@@H]3F)c12 |  |  |  |  |  |  |  |  | ≤ 0.003 µg/mL | 0.013 µg/mL (≈ 0.0311 µM) | ≤ 0.003 µg/mL | 2 | 0.1 µg/mL (≈ 0.239 µM) | ≤ 0.003 µg/mL | ≤ 0.003 µg/mL | ≤ 0.003 µg/mL | ≤ 0.003 µg/mL | 0.025 µg/mL (≈ 0.0597 µM) | Dead [11]: 0; Toxicity [12]: Toxic; solubility [13]: 39 µg/mL (≈ 93.2 µM)
4 | Cc1c(N2C[C@H](C3(N)CC3)C(F)(F)C2)c(F)c(N)c2c(=O)c(C(=O)O)cn([C@@H]3C[C@@H]3F)c12 |  |  |  |  |  |  |  |  | ≤ 0.003 µg/mL | 0.013 µg/mL (≈ 0.0286 µM) | ≤ 0.003 µg/mL | 2 | 0.2 µg/mL (≈ 0.44 µM) | ≤ 0.003 µg/mL | ≤ 0.003 µg/mL | ≤ 0.003 µg/mL | ≤ 0.003 µg/mL | 0.013 µg/mL (≈ 0.0286 µM) | Dead [11]: 1; Toxicity [14]: Non-toxic
5 | Cc1c(N2CC[C@@H](CN)C2)c(F)c(N)c2c(=O)c(C(=O)O)cn(C3C[C@@H]3F)c12 (single isomer, unassigned) |  |  |  |  |  |  |  |  | 0.006 µg/mL (≈ 0.0153 µM) | 0.025 µg/mL (≈ 0.0637 µM) | 0.006 µg/mL (≈ 0.0153 µM) | 2 | 0.1 µg/mL (≈ 0.255 µM) | 0.013 µg/mL (≈ 0.0331 µM) | 0.013 µg/mL (≈ 0.0331 µM) | ≤ 0.003 µg/mL | 0.013 µg/mL (≈ 0.0331 µM) | 0.1 µg/mL (≈ 0.255 µM) | Dead [15]: 2; solubility [13]: 404 µg/mL (≈ 1030 µM); Dead [10]: 2
6 | CC(=O)NCC1CN(c2ccc(N3CCOCC3)c(F)c2)C(=O)O1 (single isomer, unassigned) [LINEZOLID] | 0.5 µg/mL (≈ 1.48 µM) | 0.5 µg/mL (≈ 1.48 µM) | 2 µg/mL (≈ 5.93 µM) | 2 µg/mL (≈ 5.93 µM) | 2 µg/mL (≈ 5.93 µM) | 2 µg/mL (≈ 5.93 µM) | 2 µg/mL (≈ 5.93 µM) | 2 µg/mL (≈ 5.93 µM) |  |  |  |  |  |  |  |  |  |  | 
7 | NCC[C@H](O)C(=O)N[C@@H]1C[C@H](N)[C@@H](O[C@H]2O[C@H](CN)CC[C@H]2N)[C@H](O)[C@H]1O[C@H]1O[C@H](CO)[C@@H](O)[C@H](N)[C@H]1O [ARBEKACIN] | 16 µg/mL (≈ 29 µM) | 32 µg/mL (≈ 57.9 µM) | 32 µg/mL (≈ 57.9 µM) | > 128 µg/mL | 8 µg/mL (≈ 14.5 µM) | 32 µg/mL (≈ 57.9 µM) | 16 µg/mL (≈ 29 µM) | 64 µg/mL (≈ 116 µM) |  |  |  |  |  |  |  |  |  |  | 
8 | O=C(O)c1cn(C2CC2)c2cc(N3CCNCC3)c(F)cc2c1=O [CIPROFLOXACIN] |  |  |  |  |  |  |  |  | 0.78 µg/mL (≈ 2.35 µM) | 0.78 µg/mL (≈ 2.35 µM) | 0.2 µg/mL (≈ 0.604 µM) |  | 0.05 µg/mL (≈ 0.151 µM) | ≤ 0.003 µg/mL | 1.56 µg/mL (≈ 4.71 µM) | 0.05 µg/mL (≈ 0.151 µM) | 0.39 µg/mL (≈ 1.18 µM) | 0.025 µg/mL (≈ 0.0754 µM) | 
